This passage reports cytotoxicity results from ChEMBL document CHEMBL4513216, “Probing the Open Global Health Chemical Diversity Library for Multistage-Active Starting Points for Next-Generation Antimalarials” (ACS Infect Dis, 2020).

A short description of the data set: Toxicity liver stage against HepG2, at 10uM. The data set is classed as cell-based. Details: test concentration 10 uM, cell line HepG2-A16-CD81EGFP. Particulars: human, HepG2-A16-CD81EGFP cells; read-out: INHIBITION
Put shortly:
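Uninfected HepG2-A16-CD81EGFP cells, 3 × 10^3 per well, 1536-well, plated on prespotted compound at 10 μM final, parasite-free screening media added to match infected plates; puromycin 10 μM positive, DMSO 0.5% negative; run in parallel with 48 h PbLuc assay at 37 °C, 5% CO2; viability by CellTiter-Glo luminescence, normalized to controls.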

Consider `CNC(=O)[C@@]12CCCN(c3ncccn3)[C@@H]1CN(c1ncc(F)cn1)C2`, for which the cytotoxicity at 10 µM is -1.43%.

In the case of `O=C(c1cscn1)N1CCn2cnc(COCC3CC3)c2C1`, the cytotoxicity at 10 µM is -4.6%. Consider `CC1=C[C@@H](CN2CCCC2)[C@H](C(C)C)C[C@H]1Cc1nnc(C)o1`, for which the cytotoxicity at 10 µM stood at 2.47%. With `CN(C)[C@@H]1CN(C(=O)Cc2ccccc2)[C@@H]2CCCO[C@H]12`, the cytotoxicity at 10 µM came to 3.31%. Then `CCNc1ncc(CN(CCN(C)C)Cc2ccc(C)s2)cn1`, with -46.1%. Then `CC(C)(C)c1cc(CN2CC[C@@H](NC(=O)c3cccnc3)[C@H](O)C2)n[nH]1`, with -13.2%; and `CC(C)N1CCCC(Cc2nccnc2Cl)C1` (centres undefined), with -3.22%. Then `Cc1nc(CNC(=O)c2cc(Cn3ccnc3C(C)C)[nH]n2)sc1C`, with 2.99%; and `O=C(CC1CCCC1)NCCn1nc2ccccn2c1=O`, with 9.97%. As to `CSc1ccsc1C(=O)NC(Cc1ccccc1)C(N)=O` (centres undefined), the cytotoxicity at 10 µM was -5.24%. Then `CC(C)c1nnc2n1CC(CNCc1nc3ccccc3s1)CC2` (centres undefined), with 13%; and `CCOc1ccc(CN2CCCC(c3nn(C)c(=O)n3CC)C2)cn1` (centres undefined), with -2.85%. In the case of `CC(C)(O)CN1CCN(C(=O)c2ccc(Cl)c3cccnc23)CC1`, the cytotoxicity at 10 µM was -9.19%. Then `CC(C)C(=O)N1CCN(Cc2ccccn2)CC2(CC(=O)N(C)C2)C1` (centres undefined), with 0.0515%. As to `Cc1cnc(C(=O)N2CCCCC2c2ccc(CN(C)C)cc2)cn1` (centres undefined), the cytotoxicity at 10 µM is -2.46%. In the case of `O=C(CC1CC1)N1CCC2(CC1)CN(c1ccsc1)C(=O)CO2` it was -73.1%; in that of `CCCN1CCN(Cc2cccc(OC(C)C)c2)[C@H]2CS(=O)(=O)C[C@H]21`, 4.77%. On to `Cc1ccc(C)c(CN(CC(N)=O)C(C)C)c1`, for which the cytotoxicity at 10 µM was found to be 0.477%. In the case of `Cn1cnnc1C1CCCN(C(=O)NCc2ccccc2)C1` (centres undefined) it was -14%; in that of `CC(CNC(=O)c1cc(C2CC2)on1)N1CCc2ccccc21` (centres undefined), -11.8%; in that of `Cn1cc(C(NCCc2ccccn2)c2cccc(F)c2)cn1` (centres undefined), 9.73%. In the case of `O=C(C1CCN(c2snc3ccccc23)CC1)N1CCCCCC1` it was 11.7%; in that of `Cc1nc(CNC(=O)C(C)(C)c2ccc(F)cc2)no1`, 6.08%. Consider `CC1CN(Cc2cccc(CN)c2)CCO1` (centres undefined), for which the cytotoxicity at 10 µM was -8.99%.

As to `O=C(NCCc1ccncc1)[C@H]1CC[C@@H]2[C@@H](CCN2CC2CC2)O1`, the cytotoxicity at 10 µM was 0.545%.

Regarding `C=C(C)COc1cccc(CNCc2nc3ccccc3c(=O)[nH]2)c1`, the cytotoxicity at 10 µM is -40.9%. In the case of `Cc1csc(N2CCN(CC(=O)Nc3ccncc3)CC2C)n1` (centres undefined) it was 29.3%.

`COCCN1CC(=O)N2CC[C@@H](O)C[C@H]2C1=O`: the cytotoxicity at 10 µM was -8.03%. In the case of `CS(=O)(=O)N1CC[C@H](c2nc3ccc(C(F)(F)F)cc3[nH]2)C1` it was 0.0915%. Then `Cc1nn(C)c2nc(N(Cc3cnn(C)c3)C3CCCCC3)sc12`, with -1.24%; and `O=C(N1CCC(Oc2ccncc2)C1)C1(c2ccccc2F)CC1` (centres undefined), with -10.4%. For `Cn1nc(N2CCCC(C(=O)Nc3nc4ccccc4[nH]3)C2)ccc1=O` (centres undefined), the cytotoxicity at 10 µM amounted to 1.08%. As for `CC(C)n1ccnc1C1CCN(C(=O)N2CCCC2)CC1`, the cytotoxicity at 10 µM was found to be 0.386%. In the case of `Cc1cc(C)n(-c2ccccc2NC(=O)NCCCN(C)S(C)(=O)=O)n1` it was -4.01%; in that of `COc1ccc(Cl)cc1CS(=O)(=O)Cc1cc(C)on1`, 6.06%. As to `COc1ccc(-c2n[nH]cc2CN(C)Cc2nonc2C)c(F)c1`, the cytotoxicity at 10 µM is -6.46%. `CCS(=O)(=O)CC(=O)NC(c1ccc(F)cc1)C1CCCC1` (centres undefined): the cytotoxicity at 10 µM was 4.57%. Then `CS(=O)(=O)N1CCCC(c2cccc(-c3ccccc3F)n2)C1` (centres undefined), with -3.81%; and `CC1NC(=O)COC12CCN(C(=O)Cc1ccsc1)CC2` (centres undefined), with -5.73%. As for `CC(C)(C)OC(=O)N1CC(=O)N(CCc2ccccc2)CC(O)C1` (centres undefined), the cytotoxicity at 10 µM is -12.9%.

Take `COCCNC(=O)Cn1ccc2cccc(OC)c21`: the cytotoxicity at 10 µM is -45.8%.

`CCNc1cc2c(nn1)CCN(C(=O)c1ccoc1)C2`: the cytotoxicity at 10 µM is -6.9%. `Cn1cc(CN2CCOC(c3cccc(-c4cncnc4)n3)C2)cn1` (centres undefined): the cytotoxicity at 10 µM is 4.74%. Turning to `Cc1csc(CNC(=O)NCC(O)c2ccc(F)c(F)c2)n1` (centres undefined), the cytotoxicity at 10 µM amounted to 2.51%. In the case of `Cc1cc(-c2cnc(N(C)C)nc2C2CCCCN2C(=O)C2CC2)on1` (centres undefined) it was 0.095%.

For the compound `CCc1ncc2c(n1)CN(c1cc(NCCO)nc(N)n1)C2`, the cytotoxicity at 10 µM was -4.49%.

Turning to `CNC(=O)Cc1csc(NC(=O)C2CSCCC(=O)N2)n1` (centres undefined), the cytotoxicity at 10 µM is -4.94%. In the case of `CCOCc1nnc(NCc2cccc(C)c2)o1` it was 16.3%.

In the case of `CC(C)c1nn(C)c(N(C)C)c1CNCc1ccc(N(C)C)nc1`, the cytotoxicity at 10 µM was -8.42%. Take `O=C(c1cnccn1)N1CC[C@@H]2CO[C@@H](CN3CCCC3)[C@@H]2C1`: the cytotoxicity at 10 µM was -1.19%. Then `CCC(CC)c1cc(CNC(=O)N2CCCC(C(=O)NC)C2)on1` (centres undefined), with -18.6%; and `Cc1noc(C)c1-c1cncc(C2CCCN2Cc2cncnc2)n1` (centres undefined), with 5.25%. Then `Cc1nc(CCNC(=O)C2CC(=O)N(C(C)(C)C)C2)sc1C` (centres undefined), with -13.2%; and `Cc1ccc(C(=O)N2C[C@@H]3CN(c4ncccn4)C[C@@H]3C2)cc1`, with 9.34%. In the case of `Cc1cccc(CNC(CN2CCN(C)CC2)c2ccccc2)c1` (centres undefined), the cytotoxicity at 10 µM was -3.61%.

Regarding `CN(C)CCN1CCO[C@@H]2CN(C(=O)Cc3ccsc3)CC[C@@H]2C1`, the cytotoxicity at 10 µM was -119%. In the case of `CC(C)Cn1ccc2c(NC(=O)c3n[nH]c4c3CCC4)cccc21` it was 7.33%; in that of `Cc1cc(C2CCCN2Cc2ccc(S(=O)(=O)N3CCCC3)o2)on1` (centres undefined), -11.9%. With `Cc1ccc(CN2CC3(CCN(C(=O)c4cscn4)C3)C2)s1`, the cytotoxicity at 10 µM is -10.3%.

As for `COc1c(CNCC(=O)N2CCN(C)CC2)c(C(C)C)nn1C`, the cytotoxicity at 10 µM was 7.45%. Then `O=C(CCNCc1cccc2c1OCCCO2)NC1CCCC1`, with 0.66%; and `O=C(c1cccc(F)c1)N1C[C@H]2CCCC(OCc3cccnc3)[C@H]2C1` (some centres undefined), with 8.21%.

In the case of `COc1ccc(C(=O)N2C[C@@H](CN3CCCCC3)[C@@H](CO)C2)cc1Cl`, the cytotoxicity at 10 µM is -0.703%. Then `Cc1ccccc1NCc1nc2n(n1)CCCCC2`, with 4.7%.

`CCc1noc(CN(C)Cc2ccc(N3CCCCC3)cc2)n1`: the cytotoxicity at 10 µM was -5.88%. `CCN(CC)S(=O)(=O)N(Cc1ccccn1)Cc1ccccc1C`: the cytotoxicity at 10 µM turned out to be 16.9%. Turning to `CCNC(=O)c1cn2cc(-c3ccccc3Cl)n(CC3CC3)c(=O)c2n1`, the cytotoxicity at 10 µM worked out at 4.63%.

For the compound `Cn1cc(C(=O)N2CCCC(n3cccn3)C2)c2ccccc21` (centres undefined), the cytotoxicity at 10 µM came out at 5.2%. With `O=C(NCc1cccs1)[C@@H]1CC[C@@H]2[C@@H](CCN2c2ncccn2)O1`, the cytotoxicity at 10 µM is -0.53%.

In the case of `Cc1ccc2cccc(S(=O)(=O)N(C)C3CCCN(C)C3)c2n1` (centres undefined), the cytotoxicity at 10 µM worked out at 1.5%. `N#Cc1cc(F)c(NCc2ccc(F)cc2)c(F)c1`: the cytotoxicity at 10 µM is -57%. Regarding `CNC(=O)CN1CCN(C(=O)c2ccn(C)c(=O)c2)CC1`, the cytotoxicity at 10 µM is -16%. Then `Cc1nc(C)c(CC(=O)N2C[C@@H](C(=O)O)[C@H](c3ccccc3C)C2)s1`, with -120%; and `O=C(Cn1cccn1)N(CCO)CCSc1ccc(Cl)cc1`, with 0.513%; and `Cc1c(Cl)cccc1NCc1nc2n(n1)CCCCC2`, with 10.6%. Regarding `CCn1c(C)nnc1SCCNc1nc(C)nc2c1cnn2C`, the cytotoxicity at 10 µM is 7.9%. In the case of `O=C(CCn1ccc(=O)[nH]c1=O)N1CCC(Oc2ncccc2Cl)CC1` it was 1.71%; in that of `O=C(c1ccco1)N1CCC2(CC1)C(=O)Nc1ccccc12`, -144%; in that of `CCC(C(=O)NCc1ccncc1)N(c1ccc(OC)cc1)S(C)(=O)=O` (centres undefined), -10.2%. Then `CCN1Cc2c(C(=O)NCC3CC3)ncn2-c2ccccc2S1(=O)=O`, with -12.2%; and `Cc1nc2c(C(=O)O)cccc2n1-c1ccc(C(=O)N2CCCC2)o1`, with -2.36%. With `CSc1nccc(N2CCC(=O)N(CC3CC3)C(C(C)C)C2)n1` (centres undefined), the cytotoxicity at 10 µM is -2.02%. In the case of `Cc1ncc2c(c1C(=O)O)CCN(c1ncc(F)cn1)C2`, the cytotoxicity at 10 µM was -2.19%.

Take `CCc1ncc2c(n1)CN(Cc1nc(-c3ccoc3)no1)CC2`: the cytotoxicity at 10 µM came to 1.61%. `N#Cc1ccccc1NC(=O)c1ccc2c(c1)OCO2`: the cytotoxicity at 10 µM was -10.4%.

On to `Cc1cc(C(=O)N(C)Cc2nc(-c3ccccn3)no2)c(C)o1`, for which the cytotoxicity at 10 µM came out at 2.84%. Turning to `Cc1cc(CN(C)CC2CC(C3CCCCC3)=NO2)no1` (centres undefined), the cytotoxicity at 10 µM came to 22.4%. `Cc1cccc(CN2CCS(=O)(=O)[C@@H]3CCN(C(=O)C4CC4)CC[C@@H]32)n1`: the cytotoxicity at 10 µM was -3.64%. As for `CC(=O)N1CCCCC[C@@H]2[C@@H]1[C@H](c1cccc(F)c1)CN2C(=O)C1CC1`, the cytotoxicity at 10 µM was 6.75%. On to `COC[C@@H]1CCC[C@]12CN(Cc1ccco1)CCO2`, for which the cytotoxicity at 10 µM was -4.89%.

Regarding `O=C1CCC(C(=O)Nc2ccc(=O)n(Cc3ccccc3Cl)c2)N1` (centres undefined), the cytotoxicity at 10 µM was -1.36%. For the compound `CCN1CCN(C(=O)c2cc(-c3cccn3C)n[nH]2)[C@H]2CS(=O)(=O)C[C@H]21`, the cytotoxicity at 10 µM was -12.5%. Turning to `O=c1cc(Cn2cncn2)nc2n1CCCN(Cc1ccsc1)C2`, the cytotoxicity at 10 µM was -0.123%. Consider `CCN(CC(F)(F)F)C(=O)C1CCCN(Cc2cscn2)C1` (centres undefined), for which the cytotoxicity at 10 µM is -8.64%.
